Screening results as filed in PubChem.
Most compounds without a hit are left out; they make up all but 1.3% or so of the library.
HTRA1 inhibitor = HTRA1 serine protease inhibitors, primary screen, biochemical, fluorescence polarization, HTS | recombinant HTRA1, FP-rhodamine activity-based probe | 340,000 tested, 0.5% active | inhibition, % at 5.96 µM; in the data active = inhibition above about 36%
Target sequence (Q92743 whole entry, looked up): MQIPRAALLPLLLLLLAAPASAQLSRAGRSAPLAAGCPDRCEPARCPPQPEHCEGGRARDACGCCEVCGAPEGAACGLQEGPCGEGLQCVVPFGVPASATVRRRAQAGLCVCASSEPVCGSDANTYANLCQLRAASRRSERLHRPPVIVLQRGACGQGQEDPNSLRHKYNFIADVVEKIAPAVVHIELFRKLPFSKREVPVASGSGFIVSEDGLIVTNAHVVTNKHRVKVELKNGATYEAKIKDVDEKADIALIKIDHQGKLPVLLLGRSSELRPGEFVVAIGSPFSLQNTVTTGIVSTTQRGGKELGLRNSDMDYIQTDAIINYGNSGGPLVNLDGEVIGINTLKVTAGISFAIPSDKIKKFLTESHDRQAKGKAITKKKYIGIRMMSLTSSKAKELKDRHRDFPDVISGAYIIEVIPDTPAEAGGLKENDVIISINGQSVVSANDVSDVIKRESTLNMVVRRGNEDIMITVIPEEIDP
DDE Tn7 FP inh = inhibitors of Tn7 peptide binding to fibrin DD(E), primary screen, biochemical, fluorescence polarization, human fibrin, Tn7 probe; AID 720508, 2013; 370,000 tested, 0.13% active; FP displacement of FITC-Tn7 peptide from fibrin DD(E); 0% = median of compound wells per plate; inhibition, % at 8.3 µM;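 active = inhibition above the mean of compounds falling within the control limits plus 3 SD of them, cut at about 14% in these data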
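Measure: % inhibition scaled between sample-field median and high-control FP; Test system: human fibrin DD(E); Quantity: 2 µM final DD(E) protein; Doses: one dose, 8.3 µM nominal; Schedule: compound with protein 10 min, then 3 h after probe, room temperature; Detection: fluorescence polarization; Medium: Tris buffer with calcium and detergent, pH 7.8.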
mABHD4 FP = ABHD4 inhibitors, primary screen, biochemical, fluorescence polarization, mouse; inhibition, % at 8.92 µM; purified mABHD4, FP-Rh probe fluorescence polarization; 370,000 tested, 0.54% active; (Lyso)-N-acylphosphatidylethanolamine lipase (Mus musculus), Q8VD66;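 active = inhibition exceeding the mean over every tested compound plus 3 SD, cut at about 30% in these data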
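Assay system: Wild-type mouse ABHD4 protein | Medium: HEPES pH 7.0 buffer, 150 mM NaCl, 0.01% Pluronic F-127 | Incubation: Enzyme–compound pre-incubation 45 min, then probe 60 min, both 25 °C | Technique: Fluorescence polarization with parallel and perpendicular emission, 525/598 nm | Evaluation: % inhibition of FP-Rh probe binding versus controls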
TCR-CD3 inh = inhibitors of human TCR-CD3 interaction, primary screen, biochemical, fluorescence, TAMRA-labeled TCR probe. T-cell receptor (TCR). inhibition, % at 9.4 µM. 360,000 tested, 0.37% active. AID 651800, 2012;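 note: recombinant mutant TCR 2C K166C tagged with TAMRA read by polarization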
Tn6 DDE FP = inhibitors of Tn6 peptide binding to fibrin DD(E), primary screen, biochemical, fluorescence polarization, human fibrin, Tn6 probe; Fibrin DD(E) TRITC-Tn6 fluorescence polarization displacement; 370,000 tested, 0.21% active; AID 720509, 2013; inhibition, % at 8.3 µM; Fibrinogen beta chain (Homo sapiens), P02675;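 active = inhibition above a per-campaign cutoff: mean of compounds within control limits plus 3 SD, cut at about 15% in these data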
BSA TAMRA ctr = compounds interfering with TAMRA-BSA probe, counter-screen for TCR-CD3 interaction inhibitor project, biochemical, fluorescence, TAMRA-labeled BSA | 1,200 tested, 10% active | inhibition, % at 9.4 µM | TAMRA-labeled BSA probe fluorescence counterscreen | AID 652035, 2013 | shares compounds with TCR-CD3 inh; in the data active = inhibition above about 23%
TCR-CD3 conf = TCR-CD3 interaction inhibitors, retest, confirmation, biochemical, fluorescence, TAMRA-labeled TCR probe; 1,200 tested, 48% active; shares compounds with TCR-CD3 inh; AID 652036, 2013; inhibition, % at 9.4 µM; TAMRA-labeled TCR probe fluorescence binding assay
A number is an active result; i = inactive; nt = no result shown. Cut-off read from the data, not from the text of the source, unless noted: active = inhibition above about 19%; inactive = the rest.

SMILES | HTRA1 inhibitor | DDE Tn7 FP inh | mABHD4 FP | TCR-CD3 inh | Tn6 DDE FP | BSA TAMRA ctr | TCR-CD3 conf
CCCCCC(=O)NNC(=S)NC(=O)c1cccc([N+](=O)[O-])c1 | i | i | i | i | i | nt | nt
COC(=O)c1cccc(/C=N/NC(N)=S)c1O | i | i | i | 34 | i | i | i
COc1ccc(O)c(CN2CCC(n3nccc3NC(=O)C3CCCC3)CC2)c1 | i | i | i | i | i | nt | nt
CNC(=S)NNC(=O)c1cccn(Cc2cccc(Cl)c2)c1=O | i | i | i | 22 | i | i | 27
Cc1ccc(NS(=O)(=O)c2ccc(C(=O)NNC(=O)c3ccccc3O)cc2)cc1 | i | i | i | 19.9 | i | i | i
C/C(=N\Nc1nc2ccccc2[nH]1)c1cc2ccccc2o1 | i | i | i | i | i | nt | nt
Cc1ccn2c(=O)nc(SCC(=O)N3CCCCC3)nc2c1 | i | i | i | i | i | nt | nt
COc1cc(/C=N/NC(=O)C(=O)/C=C2\NC(C)(C)Cc3ccccc32)ccc1O | i | i | i | 26 | i | i | i
COC(=O)c1ccc(NC(=O)CN2CCC(NC(=O)c3ccco3)CC2)cc1 | i | i | i | i | i | nt | nt
CC(OC(=O)c1ccc(NC(=O)CC#N)cc1)C(=O)NC(c1ccccc1)c1ccccc1 (stereo unspecified) | i | i | i | 29 | i | i | i
Cc1ccc(S(=O)(=O)N2CCC(C(=O)NNC(=O)c3ccccc3O)CC2)cc1 | i | i | i | 52 | i | i | 36
C/C(=N\NC(=O)c1c(C)nc2ccccn12)c1ccc(O)cc1O | i | i | i | 49.4 | i | i | 36.6
CCOC(=O)C1=C(N)Oc2cc(C)oc(=O)c2C1c1cccnc1 (stereo unspecified) | i | i | i | 21 | i | i | i
CCOc1cc(/C=C2/NC(=O)N(CC(=O)OC)C2=O)ccc1O | i | i | i | i | i | nt | nt
OCCCNc1ncnc2c1ncn2[C@H]1CN(Cc2ccc3c(c2)OCO3)C[C@@H](CO)O1 | nt | i | i | i | i | nt | nt
CC(C)N(Cc1ccccc1)C(=O)CN1C(=O)NC2(CCCc3ccccc32)C1=O (stereo unspecified) | i | i | i | i | i | nt | nt
CCCCN1CC(COCc2ccccc2)Oc2cccc(Oc3ccc(OC)cc3)c2S1(=O)=O (stereo unspecified) | i | i | i | i | i | nt | nt
O=C(CSc1nc2ccccc2s1)Nc1ccc2c(c1)oc1ccccc12 | i | i | i | 24 | i | i | i
O=C(N/N=C/c1ccc(F)cc1)c1cc(-c2ccco2)nc2ccccc12 | i | i | i | 30 | i | i | 23
CC(OC(=O)c1ccc(NC(=O)CC#N)cc1)C(=O)Nc1ccc2c(c1)OCCO2 (stereo unspecified) | i | i | i | i | i | nt | nt
Cc1ccc(CC2CC(=O)N(CCc3ccccc3)C2=O)cc1 (stereo unspecified) | i | i | i | i | i | nt | nt
C=CCNC(=O)CN(Cc1ccccc1)S(=O)(=O)c1ccc(C)cc1 | i | i | i | i | i | nt | nt
CN(C(=O)c1cccc(S(=O)(=O)N2CCCC2)c1)C1CCCCC1 | i | i | i | 22.8 | i | i | i
CN(CC(=O)Nc1ccc(Cl)c(C(F)(F)F)c1)C(=O)Cc1ccsc1 | i | i | i | i | i | nt | nt
Clc1ccc2nc3c4ccccc4cnn3c2c1 | i | i | i | i | i | nt | nt
SMILES | HTRA1 inhibitor | DDE Tn7 FP inh | mABHD4 FP | TCR-CD3 inh | Tn6 DDE FP | BSA TAMRA ctr | TCR-CD3 conf
CCn1c(C)nc2cc(C(=O)NNC(=S)NC(=O)c3ccc(OC)cc3)ccc21 | i | i | i | 36 | i | i | 32
COc1cc2c(cc1OC)C(NC(=O)C(F)(F)F)CNC2=O (stereo unspecified) | i | i | i | i | i | nt | nt
Oc1ccc(/C=N/N2CCN(C3c4ccccc4-c4ccccc43)CC2)cc1 | i | i | i | i | i | nt | nt
O=C(CN1C(=O)NC2(CCCC2)C1=O)Nc1ccc(Cl)cc1C(F)(F)F | i | i | i | i | i | nt | nt
Cc1ccc(SCc2cc(=O)[nH]c(N3CCOCC3)n2)cc1 | i | i | i | 19 | i | i | i
O=C(NCc1nnnn1-c1ccc(Cl)cc1)C1CC(=O)N(c2ccc(F)cc2)C1 (stereo unspecified) | i | i | i | i | i | nt | nt
COc1ccc(C(=O)NNC(=S)NC(=O)c2cccc([N+](=O)[O-])c2)cc1 | i | i | i | 21 | i | i | 29
COc1ccc2c(CC(=O)NCC3CCC(C(=O)O)CC3)cc(=O)oc2c1 (stereo unspecified) | i | i | i | i | i | nt | nt
CC1CCc2c(C(=O)OCC(=O)Nc3cccc(S(=O)(=O)N4CCCCCC4)c3)csc2C1 (stereo unspecified) | i | i | i | 32 | i | i | i
CC1(C(=O)NCCCN2CCOCC2)Oc2cccnc2NC1=O (stereo unspecified) | i | i | i | i | i | nt | nt
CN1CCCN(c2cc(-c3ccc4ccccc4c3)nc3ccnn23)CC1 | nt | i | i | i | i | nt | nt
CCCCCOc1ccc(/C=c2\sc3nc(=O)c(-c4ccccc4)nn3c2=O)cc1OC | i | i | i | i | i | nt | nt
Brc1ccc(-c2nn3c(-c4ccccn4)nnc3s2)o1 | i | i | i | 30 | i | i | i
O=C(Nc1ccc([N+](=O)[O-])cc1)c1ccccc1F | i | i | i | i | i | nt | nt
CCOc1ccccc1NC(=O)C(OC(=O)c1ccc(NC(=O)CC#N)cc1)c1ccccc1 (stereo unspecified) | i | i | i | 20 | i | i | i
Cc1nnc(NC(=O)c2cc(-c3ccco3)nc3ccccc23)s1 | i | i | i | 19 | i | i | 20
COC(=O)COc1ccc(C(C2C(=O)CC(C)(C)CC2=O)C2C(=O)CC(C)(C)CC2=O)cc1 | i | i | i | 20.4 | i | i | i
COc1cccc(/C=C2/C(=O)NN(c3ccccc3)C2=O)c1 | i | i | i | i | i | nt | nt
Cc1ccc(-c2cc(C(=O)Nc3ccc(S(=O)(=O)Nc4onc(C)c4C)cc3)[nH]n2)c(O)c1 | i | i | i | 32 | i | i | 20
O=c1c2c(-c3ccccc3)csc2ncn1/N=C/c1cccc([N+](=O)[O-])c1O | i | i | i | 29 | i | i | 31
Cn1cc(/C=N/NC(=O)c2cc3cc(Br)ccc3o2)c2ccccc21 | nt | i | i | i | i | nt | nt
CCc1ccccc1NC(=O)NNC(=O)c1ccc2ccccc2c1O | i | i | i | 26 | i | i | 22
